Screens (PubChem)
MPTP inh: inhibitors of mitochondrial permeability transition pore; isolated mouse mitochondria, Ca2+ swelling absorbance, 30 min; AID 602449; 360,000 compounds, 1.4% hits; inhibition, % at 10 µM;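 active = inhibition of 50% or more, scaled per plate between neutral and stimulator controls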;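 also: 0% = DMSO wells given calcium and 100% = 1 mM EGTA wells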
EBI2 block: antagonists of human EBI2 receptor | P32249 | EBI2 beta-arrestin recruitment, luminescence, 7a,25-OHC stimulated | inhibition, % at 5 µM | 360,000 compounds, 0.81% hits | AID 651636; in the data active = inhibition above about 38%;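 also: enzyme fragment complementation signal reports receptor beta-arrestin coupling in cells; 0% = agonist plus DMSO wells and 100% = wells without agonist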
Target sequence (P32249 whole entry, looked up, the tested form may be a part): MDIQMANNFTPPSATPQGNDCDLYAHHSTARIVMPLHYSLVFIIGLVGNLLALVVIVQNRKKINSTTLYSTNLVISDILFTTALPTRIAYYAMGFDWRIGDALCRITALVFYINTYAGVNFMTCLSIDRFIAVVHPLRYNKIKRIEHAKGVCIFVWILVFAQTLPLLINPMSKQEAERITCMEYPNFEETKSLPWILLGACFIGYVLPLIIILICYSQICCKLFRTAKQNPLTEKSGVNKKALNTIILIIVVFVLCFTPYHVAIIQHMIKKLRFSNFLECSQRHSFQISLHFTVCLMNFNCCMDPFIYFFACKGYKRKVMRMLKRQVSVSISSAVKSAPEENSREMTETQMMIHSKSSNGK
SENP1 inh: inhibitors of human SENP1 SUMO protease catalytic domain. recombinant SENP1 catalytic domain, CyPet-SUMO1-YPet FRET cleavage. inhibition, % at 10 µM. 360,000 compounds, 0.21% hits. AID 624204;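 active = inhibition at least 30% at 10 µM, raw YFP signal under a set limit, fluorescence ratio 0.5 to 1.5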;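 also: 0% = enzyme with DMSO and 100% = no enzyme wells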
Target sequence (Q9P0U3 419-644 limits assumed): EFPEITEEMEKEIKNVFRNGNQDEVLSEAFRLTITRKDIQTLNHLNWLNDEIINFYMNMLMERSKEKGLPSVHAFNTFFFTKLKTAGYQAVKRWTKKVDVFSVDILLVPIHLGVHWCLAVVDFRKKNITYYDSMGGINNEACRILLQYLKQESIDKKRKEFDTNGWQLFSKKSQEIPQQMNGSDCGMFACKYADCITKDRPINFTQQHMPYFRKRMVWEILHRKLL
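Controls: no-enzyme wells low, DMSO-plus-enzyme wells high control. Test system: human recombinant His6-tagged SENP1 catalytic domain enzyme. Reagent: SFCypet-SUMO1-SFYpet FRET protein substrate, 25 nM final. Doses: one dose per compound, 10 µM, 0.5% DMSO. Detection: FRET, CFP and YFP emission. Timing: 50 min reaction at room temperature.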
GRIN3A LBD mod: modulates the human NR3A ligand-binding domain; Tm shift relative to glycine control, % at 25 µM; NR3A LBD differential scanning fluorimetry, Tm shift; 0% = protein alone, 100% = glycine-bound protein; 340,000 compounds, 2.5% hits;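 active = melting temperature shift of at least 10% of the positive control shift, at one fixed dose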
Starred values were filed as active, the others as inactive; . = no result shown. The list is not random: actives were taken first. Their share in the collection is about 4.4%.

SMILES	MPTP inh	EBI2 block	SENP1 inh	GRIN3A LBD mod
Cc1cc(=O)[nH]c(N=N/C(=N/Nc2ccc(O)cc2)c2ccccc2)n1	20	5	48*	-13
COc1ccc(NC(=O)c2ccc3[nH]c(C)c(C)c3c2)c(OC)c1	0	3	-3	15*
CCCOC(=O)c1ccc(Oc2c(-c3ccc(OCC)cc3O)n[nH]c2C)cc1	16	14	0	30*
CC(C)[C@@H](NC(=O)OC(C)(C)C)c1cc(C(=O)c2c(-c3ccccc3)[nH]c3ccccc23)c(N)s1	-2	11	1	.
CCO[C@@H]1OC(C(=O)N2CCN(Cc3ccccc3)CC2)=C[C@H](c2cn(C(C)=O)c3ccccc23)[C@H]1CCCO	1	29	0	12*
Cn1nccc1-c1coc2c(C(=O)NCc3ccccc3)cccc12	1	0	0	.
Cc1cccc2cc3c(N)c(C(=O)Nc4ccc(N5CCOCC5)cc4)sc3nc12	8	10	65*	14*
CCCCCCn1c(=O)c(-c2ccccc2)c(O)c2ccccc21	0	0	1	12*
Oc1cccc(/C=N/Nc2cccc3cccnc23)c1	5	6	-99	32*
CC(C)C(NS(=O)(=O)c1c(Cl)cccc1Cl)C(=O)OCC(=O)c1c[nH]c2ccccc12 (stereo unspecified)	32	31	-1	23*
CCc1ccc(OCC(=O)NC(NC(=S)Nc2ccc(C)cc2C)C(Cl)(Cl)Cl)cc1 (stereo unspecified)	0	-4	2	-2
COc1ccc(/C=C2/C(=O)C(C)(C(C)C)CCC2C)cc1 (stereo unspecified)	-2	10	-1	10*
CCOc1cc(OCC)cc(C(=O)N2CCC[C@H]2C(=O)N2CCC[C@H]2C(=O)NCc2cccc(OC)c2)c1	0	-4	0	.
Cc1ccc(S(=O)(=O)N2CCN(C(=O)c3n[nH]c4ccccc34)CC2)cc1	-2	1	3	-3
COc1ccc(COc2ccc3c(C)cc(=O)oc3c2)cc1	2	-1	2	4
COc1ccc(-c2[nH]ncc2CNCCc2ncccc2C)cc1F	-1	2	1	0
C=CCC[C@H](Cc1ccc(F)cc1)C(=O)OC[C@@H](Cc1c[nH]c2ccccc12)NC(=O)[C@@H](CC=C)CC(=O)N[C@@H](CO)Cc1ccccc1	1	13	3	16*
COc1ccc(C(=O)N2CCCC(C(=O)N3CCN(c4ccccc4)CC3)C2)cc1 (stereo unspecified)	2	-4	2	2
NC(=O)c1cc(-c2csc(NCCc3ccccc3)n2)ccc1O	0	9	1	10*
Cc1ccc([N+](=O)[O-])cc1NC(=O)Nc1cccc(F)c1	16	-1	2	0
CCOc1ccccc1NC(=O)c1nc(S(=O)(=O)Cc2cccc(C)c2)ncc1Cl	-3	73*	-3	0
Cn1nc(C(=O)OCC(=O)c2ccc(Cl)cc2)c2ccccc2c1=O	0	1	1	0
O=C1CC(N(CCc2ccccc2)C(=S)Nc2cc(Cl)ccc2Cl)C(=O)N1c1c(Cl)cccc1Cl (stereo unspecified)	-3	24	1	16*
CCCc1c(C(=O)N/N=C/c2cccs2)nnn1-c1nonc1N	-3	-2	0	17*
Cc1ccc(NC(=O)COC(=O)c2ccccc2Nc2ccccc2)cc1	6	-2	0	-2
SMILES	MPTP inh	EBI2 block	SENP1 inh	GRIN3A LBD mod
Cc1cccc(NC(=O)c2nc[nH]c2C(=O)NCCCCNC(=O)c2[nH]cnc2C(=O)Nc2cccc(C)c2)c1	0	-27	2	13*
O=C(/C=C/c1cccc([N+](=O)[O-])c1)Nc1cccc(NC(=O)c2cccs2)c1	27	-4	0	11*
CSc1cccc(NS(=O)(=O)c2ccc(F)cc2)c1	4	0	1	-3
CCc1cc(-c2[nH]ncc2-c2ccc([N+](=O)[O-])cc2)c(O)cc1OC	5	5	4	29*
COc1ccc(C(=O)N/N=C/c2ccc(OC)c(COc3ccc(F)cc3F)c2)cc1	0	16	2	15*
O=C(CCCNC(=O)c1ccc(Cl)cc1)Nc1ccc(Br)cc1	2	23	-1	-5
CCOc1ccc(NC(=O)Nc2ccc(NC(C)=O)cc2)cc1	2	2	2	22*
COc1ccc(NC(=O)C(CCSC)NC(N)=O)cc1Cl (stereo unspecified)	4	-7	2	-1
Cc1ccccc1-c1nc(-c2ccc(NC(=O)c3cccs3)cc2)no1	7	10	1	42*
Cc1ccc(C)c(S(=O)(=O)Nc2ccc(C(=O)N3CC(C)OC(C)C3)cc2)c1 (stereo unspecified)	-2	0	3	1
O=C(Nc1cc(C(F)(F)F)ccc1F)C1CCCCC1	-2	-6	1	-1
Cc1ccc(N=Nc2c(N)nn3c(C)cc(C)nc23)cc1	1	1	4	3
Cc1ccc(-c2noc(-c3ccno3)n2)cc1	0	-5	-2	1
COc1ccc(NC(=O)CCNS(=O)(=O)c2cccc3nonc23)cc1Cl	-2	13	0	18*
COc1ccccc1CC(=O)N1CCC(n2nccc2NC(=O)C2CCOC2)CC1 (stereo unspecified)	0	3	1	10*
COc1cccc(C=Nc2ccc(C)c(F)c2)c1O	-3	0	5	13*
CN1CCCN(C(=O)c2cccc3ccccc23)CC1	0	-8	1	1
CNC(=O)COc1ncnc2sc(C)c(C)c12	-2	0	0	14*
CCCNC(=O)/C(=C/c1cn(S(=O)(=O)N(C)C)c2ccccc12)NC(=O)c1ccc(OC)cc1	-6	2	-3	2
O=c1c2ccc(Cl)cc2nc2n1CC/C2=C\c1cccc(O)c1	4	13	-1	23*
O=C(NCCc1ccc(C(F)(F)F)cc1)C1CC(=O)N(Cc2ccccc2)C1 (stereo unspecified)	-4	-12	-1	1
CCNC(=S)N(Cc1cccs1)Cc1cc2cc(OCC)ccc2[nH]c1=O	2	5	-6	-9
CNC(=O)N(O)C1N(/N=C/c2ccc(SC)cc2)C(=S)SC1(C)C (stereo unspecified)	0	-4	5	-1
Cc1nnsc1C(=O)NNC(=O)Nc1ccccc1	-2	10	2	0
COC(=O)Cn1c(=NC(=O)c2cc(-c3cccs3)nc3ccccc23)sc2cc(S(N)(=O)=O)ccc21	-1	26	-37	16*
SMILES	MPTP inh	EBI2 block	SENP1 inh	GRIN3A LBD mod
Cc1ccc2nc(NC(=O)c3ccc(Cl)s3)sc2c1	1	-11	2	20*
O=C1N=c2ccccc2=C1c1sc(Nc2ccc(O)cc2)nc1O	1	4	1	13*
COc1ccc(S(=O)(=O)N2CCC(C(=O)NCc3cccc(OC)c3)CC2)cc1	1	17	2	1
CC1CC(C)(C)NC(=S)N1CCCC(=O)Nc1ccc(Br)cc1 (stereo unspecified)	-1	-7	3	-1
COc1ccc2oc(=O)c(/C(C)=N/Nc3nc(-c4cc(C)ccc4C)cs3)cc2c1	-1	-1	-31	-4
COc1ccccc1NC(=O)C(C)OC(=O)CCC1CCCCC1 (stereo unspecified)	2	1	4	11*
COc1ccccc1N1CCN(C(c2cccs2)C(C)NC(=O)c2ccco2)CC1 (stereo unspecified)	1	5	-1	0
